Experimental data from different studies.
Compare with care: the assays were run in different laboratories.
Target: Ephrin type-A receptor 7 (EPHA7, Homo sapiens, UniProt Q15375)

| SMILES | read-out | action | method | tested at | measurement | value |
| --- | --- | --- | --- | --- | --- | --- |
| CO[C@@H](C)c1c(Nc2ccc([C@H](N(C)C(=O)C3CCS(=O)(=O)CC3)C(F)(F)F)cc2)cnc2cc(Cl)nn12 | cell-free assay |  | competition with immobilised ligand | 1 µM | remaining binding | 84% |
| Cc1ccc(NC(=O)c2ccc(C)c(C(F)(F)F)c2)cc1C#Cc1nn(C2CCC(O)CC2)c2ncnc(N)c12 (centres unmarked) | cell-free assay |  |  | 10 µM | remaining signal | 0% |
| CC(C)(C)c1nc2c(s1)c1nc(N)ncc1c1ccc(NS(=O)(=O)c3c(F)cccc3F)c(F)c12 | enzyme activity | inhibitor | radiometric | 1 µM | remaining activity | 96% |
| CNC(=O)c1cc(Oc2ccc(NC(=O)Nc3ccc(Cl)c(C(F)(F)F)c3)cc2)ccn1 | enzyme activity | inhibitor |  | 0.3 µM | inhibition | 30% |
| O=C1NC(=O)c2cc(Nc3ccc(F)cc3)c(Nc3ccc(F)cc3)cc21 | cell-free assay |  |  | 0.5 µM | remaining signal | 84.6% |
| CNC(=O)c1cc2c(Oc3ccc(NC(=O)C4(C(=O)Nc5ccc(F)cc5)CC4)cc3)ccnc2cc1OC | enzyme activity | inhibitor | radiometric | 1 µM | inhibition | 96% |
| Cn1nc(C(=O)NCc2ccc(C(=O)O)cc2)cc1-c1ccc2[nH]ccc2c1 | cell-free assay |  | competition with immobilised ligand | 0.1 µM | remaining binding | 82% |
| Cc1cnc(NC2CCOCC2)nc1-n1cnc(C(=O)NC(CN)c2cc(F)cc(Cl)c2)c1 (centres unmarked) | enzyme activity | inhibitor | radiometric | 1 µM | remaining activity | 88% |
| C[C@@H](c1cccc(C#N)c1)n1cc(Cl)cc(C(N)=O)c1=N | cell-free assay |  | competition with immobilised ligand | 1 µM | remaining binding | 100% |
| O=C1Nc2ccc(Cl)cc2C1=Cc1cc(Cl)c(O)c(Cl)c1 | cell-free assay |  |  | 0.5 µM | remaining signal | 97.5% |
| CCCOc1ccc([C@H]2[C@H](C(=O)O)[C@@H](c3ccc4c(c3)OCO4)CN2CC(=O)Nc2c(CC)cccc2CC)cc1 | cell-free assay |  | competition with immobilised ligand | 1 µM | remaining binding | 98% |
| Cc1ccc(Nc2nccc(N(C)c3ccc4c(C)n(C)nc4c3)n2)cc1S(N)(=O)=O | enzyme activity | inhibitor |  | 10 µM | inhibition | 34% |
| CC(C)(O)[C@H]1CC[C@H](Nc2ccc3ncc(-c4cccc(C(F)(F)F)c4)n3n2)CC1 | enzyme activity | inhibitor |  | 1 µM | remaining activity | 93.3% |
| Nc1ncnc2occ(-c3ccc(NC(=O)Nc4cc(C(F)(F)F)ccc4F)cc3)c12 | cell-free assay |  |  | 20 µM | remaining signal | 0% |
| CC(=O)c1c(NS(C)(=O)=O)c2cc(-c3ccc(Cl)cc3)c(-c3ccc(Cl)cc3Cl)nc2n(C)c1=O | cell-free assay |  | competition with immobilised ligand | 1 µM | remaining binding | 100% |
| CCCCNc1ncc2c(-c3ccc(F)cc3)nn(C[C@H]3CC[C@H](N)CC3)c2n1 | target engagement in cells | inhibitor | chemoproteomics | 20 mM | inhibition | 43.9% |
| CCN(CC)CCNC(=O)c1c(C)[nH]c(/C=C2\C(=O)Nc3ccc(F)cc32)c1C | enzyme activity | inhibitor |  | 0.3 µM | inhibition | 3% |
| CS(=O)(=O)c1cc(C2(NC(=O)c3cncc4c3cnn4-c3ccc(F)cc3)CC2)ccn1 | cell-free assay |  | competition with immobilised ligand | 1 µM | remaining binding | 92% |
| COc1cccc2c(NCc3ccccc3)nc(-n3c(N)nc4ccccc43)nc12 | target engagement in cells | inhibitor | chemoproteomics | 20 mM | inhibition | 2.9% |
| Cc1sc(C(=O)NC2COC2)cc1-n1cc(NC(=O)Nc2c(F)cccc2Cl)cn1 | enzyme activity | inhibitor |  | 10 µM | remaining activity | 98.6% |
